# Results: ChEMBL document CHEMBL1134835, “Analogues of prazosin that bear a benextramine-related polyamine backbone exhibit different antagonism toward alpha1-adrenoreceptor subtypes” (J Med Chem, 2001)
# Key:
# [1] = target: T1, Alpha-1D adrenergic receptor (Rattus norvegicus) (UniProt P23944); details: Thoracic aorta
# T1 sequence (whole entry): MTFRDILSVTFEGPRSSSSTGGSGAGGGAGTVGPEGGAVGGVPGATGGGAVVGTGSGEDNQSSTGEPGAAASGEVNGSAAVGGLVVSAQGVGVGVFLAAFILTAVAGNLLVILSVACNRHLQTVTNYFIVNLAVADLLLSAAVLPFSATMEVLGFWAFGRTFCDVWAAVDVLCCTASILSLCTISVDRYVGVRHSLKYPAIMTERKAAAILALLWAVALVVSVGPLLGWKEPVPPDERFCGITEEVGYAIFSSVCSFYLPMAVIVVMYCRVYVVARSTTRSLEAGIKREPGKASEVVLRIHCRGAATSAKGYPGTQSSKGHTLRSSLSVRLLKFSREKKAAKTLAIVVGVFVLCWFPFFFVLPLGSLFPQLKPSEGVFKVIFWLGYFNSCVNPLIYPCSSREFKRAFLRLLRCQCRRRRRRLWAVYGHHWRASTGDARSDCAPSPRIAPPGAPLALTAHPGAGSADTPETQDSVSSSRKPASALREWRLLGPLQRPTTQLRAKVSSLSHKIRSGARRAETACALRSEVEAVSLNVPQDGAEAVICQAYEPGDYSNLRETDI
# [2] = target: T2, Alpha-1B adrenergic receptor (Rattus norvegicus) (UniProt P15823); details: Spleen
# T2 sequence (whole entry): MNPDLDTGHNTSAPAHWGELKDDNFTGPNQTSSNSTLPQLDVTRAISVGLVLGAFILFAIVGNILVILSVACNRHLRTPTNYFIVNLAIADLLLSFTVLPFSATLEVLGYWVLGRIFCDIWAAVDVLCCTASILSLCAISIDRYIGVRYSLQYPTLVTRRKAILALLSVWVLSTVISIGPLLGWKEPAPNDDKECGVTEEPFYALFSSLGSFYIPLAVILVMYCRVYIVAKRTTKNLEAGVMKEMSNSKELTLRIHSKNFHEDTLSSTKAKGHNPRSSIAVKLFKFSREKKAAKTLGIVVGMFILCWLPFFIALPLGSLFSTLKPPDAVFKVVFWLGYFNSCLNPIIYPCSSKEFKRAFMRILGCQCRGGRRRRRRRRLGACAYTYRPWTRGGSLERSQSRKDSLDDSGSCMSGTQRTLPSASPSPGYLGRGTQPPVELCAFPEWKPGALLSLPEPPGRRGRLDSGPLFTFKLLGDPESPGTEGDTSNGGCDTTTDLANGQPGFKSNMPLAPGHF
# [3] = target: T3, Alpha-1A adrenergic receptor (Rattus norvegicus) (UniProt P43140)
# T3 sequence (whole entry): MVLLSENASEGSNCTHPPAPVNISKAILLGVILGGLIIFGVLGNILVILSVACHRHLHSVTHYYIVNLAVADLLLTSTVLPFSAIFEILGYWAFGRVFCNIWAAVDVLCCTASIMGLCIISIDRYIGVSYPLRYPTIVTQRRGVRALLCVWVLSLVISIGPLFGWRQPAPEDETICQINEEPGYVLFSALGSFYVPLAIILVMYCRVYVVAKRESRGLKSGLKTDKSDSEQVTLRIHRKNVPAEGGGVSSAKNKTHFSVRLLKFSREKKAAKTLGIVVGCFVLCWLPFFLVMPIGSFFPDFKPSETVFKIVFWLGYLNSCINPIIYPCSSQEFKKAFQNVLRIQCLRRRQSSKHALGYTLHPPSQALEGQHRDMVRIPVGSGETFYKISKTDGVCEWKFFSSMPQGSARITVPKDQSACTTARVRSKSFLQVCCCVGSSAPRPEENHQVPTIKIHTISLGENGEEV
# [4] = target: T4, Alpha-1B adrenergic receptor (Rattus norvegicus, UniProt P15823); experiment: Antagonist affinity [non competitive (irreversible)] at alpha-1B-adrenoceptors on isolated spleen from rat; assay type: functional, tissue-based
# T4 sequence (P15823 whole entry): T2 sequence (whole entry)
# In short: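 Isolated rat spleen contracted by (-)-phenylephrine, measured isometrically. Cumulative curves run at 30 min intervals, the second taken as control. Antagonist incubated 30 min, washed 30 min, then a new curve. Loss of maximal response expressed as % of control; IC50 estimated from % inhibition vs log molar concentration plots, reported as pIC50 ± SE of n experiments.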
# [5] = target: T5, Alpha-1A adrenergic receptor (Rattus norvegicus, UniProt P43140); experiment: Antagonist affinity [non competitive (irreversible)] at alpha-1A-adrenoceptors on isolated prostatic Vas deferens from rat; assay type: functional
# T5 sequence (P43140 whole entry): T3 sequence (whole entry)
# In short: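 Rat vas deferens prostatic portion, equilibrated 60 min with washes every 15 min, primed twice with 10 µM noradrenaline, then a basal noradrenaline concentration-response curve (solutions with 0.05% Na₂S₂O₅). Antagonist 30 min, then 30 min washing, then a new curve. Maximal-response decrease expressed as % of control; IC50 read graphically from % inhibition vs log molar concentration, given as pIC50 ± SE.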
pKb [1],pKb [2],pKb [3],IC50 [4],IC50 [5],Compound
8.31,7.45,7.43,,,COc1cc2nc(N3CCN(C(=O)c4ccc(C(F)(F)F)cc4)CC3)nc(N)c2cc1OC
,,,41.7 µM,2 µM,COc1cc2nc(N3CCN(C(=O)c4ccc(CNCCCCCCNCCSSCCNCCCCCCNCc5ccc(C(=O)N6CCN(c7nc(N)c8cc(OC)c(OC)cc8n7)CC6)cc5)cc4)CC3)nc(N)c2cc1OC
,,,2.14 µM,4.68 µM,COc1cc2nc(N(C)CCCCCCN(C)C(=O)c3ccc(CNCCCCCCNCCSSCCNCCCCCCNCc4ccc(C(=O)N(C)CCCCCCN(C)c5nc(N)c6cc(OC)c(OC)cc6n5)cc4)cc3)nc(N)c2cc1OC
9.71,,8.99,,,COc1cc2nc(N3CCN(C(=O)c4ccco4)CC3)nc(N)c2cc1OC
8.98,7.74,8.46,,,COc1ccc(C(=O)N2CCN(c3nc(N)c4cc(OC)c(OC)cc4n3)CC2)cc1
,,,55 µM,3.89 µM,COc1cc2nc(N3CCN(C(=O)c4cccc(CNCCCCCCNCCSSCCNCCCCCCNCc5cccc(C(=O)N6CCN(c7nc(N)c8cc(OC)c(OC)cc8n7)CC6)c5)c4)CC3)nc(N)c2cc1OC
8.38,6.95,7.59,,,COc1cc2nc(N3CCN(C(=O)c4ccc(C=O)cc4)CC3)nc(N)c2cc1OC
7.94,6.8,7.74,,,COc1cc2nc(N3CCN(C(=O)c4ccccc4CNCCCCCCNCCCCCCNCCCCCCNCc4ccccc4C(=O)N4CCN(c5nc(N)c6cc(OC)c(OC)cc6n5)CC4)CC3)nc(N)c2cc1OC
7.47,7.16,6.97,,,COc1cc2nc(N3CCN(C(=O)c4ccc(CNCCCCCCNCCCCCCNCCCCCCNCc5ccc(C(=O)N6CCN(c7nc(N)c8cc(OC)c(OC)cc8n7)CC6)cc5)cc4)CC3)nc(N)c2cc1OC

# The next lines start with the molecule.
Compound,pKb [1],pKb [2],pKb [3],IC50 [4],IC50 [5]
COc1cc2nc(N3CCN(C(=O)c4cccc(CNCCCCCCNCCCCCCNCCCCCCNCc5cccc(C(=O)N6CCN(c7nc(N)c8cc(OC)c(OC)cc8n7)CC6)c5)c4)CC3)nc(N)c2cc1OC,7.43,6.5,7.29,,
COc1cc2nc(N3CCN(C(=O)c4ccc(C)cc4)CC3)nc(N)c2cc1OC,8.91,7.67,7.96,,
COc1cc2nc(N(C)CCCCCCN(C)C(=O)c3ccccc3CNCCCCCCNCCCCCCNCCCCCCNCc3ccccc3C(=O)N(C)CCCCCCN(C)c3nc(N)c4cc(OC)c(OC)cc4n3)nc(N)c2cc1OC,8.47,7.22,8.17,,
COc1cc2nc(N3CCN(C(=O)c4cccc(C=O)c4)CC3)nc(N)c2cc1OC,8.07,6.92,7.79,,
COc1cc2nc(N3CCN(C(=O)c4ccccc4C)CC3)nc(N)c2cc1OC,7.99,7.33,6.97,,
COc1cc2nc(N(C)CCCCCCN(C)C(=O)c3ccc(CNCCCCCCNCCCCCCNCCCCCCNCc4ccc(C(=O)N(C)CCCCCCN(C)c5nc(N)c6cc(OC)c(OC)cc6n5)cc4)cc3)nc(N)c2cc1OC,7.9,7.56,8.53,,
COc1cc2nc(N(C)CCCCCCN(C)C(=O)c3cccc(CNCCCCCCNCCCCCCNCCCCCCNCc4cccc(C(=O)N(C)CCCCCCN(C)c5nc(N)c6cc(OC)c(OC)cc6n5)c4)c3)nc(N)c2cc1OC,9.3,7.41,8.48,,
COc1cc2nc(N3CCN(C(=O)c4cccc(C)c4)CC3)nc(N)c2cc1OC,9.12,8.12,8.49,,
COc1cc2nc(N3CCN(C(=O)c4ccccc4C(F)(F)F)CC3)nc(N)c2cc1OC,8.31,6.55,6.43,,
COc1cc2nc(N3CCN(C(=O)c4ccccc4C=O)CC3)nc(N)c2cc1OC,7.56,6.5,6.94,,
COc1cccc(C(=O)N2CCN(c3nc(N)c4cc(OC)c(OC)cc4n3)CC2)c1,7.46,7.84,7.87,,
COc1cc2nc(N3CCN(C(=O)c4ccccc4OC)CC3)nc(N)c2cc1OC,7.76,6.77,7.34,,
COc1cc2nc(N3CCN(C(=O)c4cccc(C(F)(F)F)c4)CC3)nc(N)c2cc1OC,8.38,7.16,7.49,,
COc1cc2nc(N3CCN(C(=O)c4ccccc4)CC3)nc(N)c2cc1OC,8.86,7.44,7.66,,
COc1cc2nc(N(C)CCCCCCN(C)C(=O)c3ccccc3CNCCCCCCNCCSSCCNCCCCCCNCc3ccccc3C(=O)N(C)CCCCCCN(C)c3nc(N)c4cc(OC)c(OC)cc4n3)nc(N)c2cc1OC,,,,1.86 µM,1.86 µM
COc1cc2nc(N(C)CCCCCCN(C)C(=O)c3cccc(CNCCCCCCNCCSSCCNCCCCCCNCc4cccc(C(=O)N(C)CCCCCCN(C)c5nc(N)c6cc(OC)c(OC)cc6n5)c4)c3)nc(N)c2cc1OC,,,,1.74 µM,0.0457 µM
COc1cc2nc(N3CCN(C(=O)c4ccccc4CNCCCCCCNCCSSCCNCCCCCCNCc4ccccc4C(=O)N4CCN(c5nc(N)c6cc(OC)c(OC)cc6n5)CC4)CC3)nc(N)c2cc1OC,,,,5.13 µM,5.01 µM
